Data as given in ChEMBL document CHEMBL1142492 (J Med Chem, 2008).
pIC50: −log10 of the molar value.

Legend:
[1] = biological target: Cyclin-dependent kinase-like 2 (Homo sapiens) (UniProt Q92772); test: Inhibition of CDKL2 at 3 uM
[2] = biological target: RAC-alpha serine/threonine-protein kinase (Homo sapiens, UniProt P31749); test: Inhibition of AKT1 after 55 mins
[3] = biological target: Proto-oncogene tyrosine-protein kinase receptor Ret (Homo sapiens) (UniProt P07949); test: Inhibition of RET at 3 uM
[4] = biological target: Platelet-derived growth factor receptor alpha (Homo sapiens) (UniProt P16234); test: Inhibition of PDGFRA at 3 uM
[5] = biological target: Serine/threonine-protein kinase 3 (Homo sapiens) (UniProt Q13188); test: Inhibition of MST2 at 3 uM
[6] = biological target: Histamine H1 receptor (Homo sapiens) (UniProt P35367); test: Inhibition of human histamine H1 receptor at 3 uM
[7] = biological target: Calcium/calmodulin-dependent protein kinase type II subunit alpha (Homo sapiens) (UniProt Q9UQM7); test: Inhibition of CAMK2A at 3 uM
[8] = biological target: Epithelial discoidin domain-containing receptor 1 (Homo sapiens) (UniProt Q08345); test: Inhibition of DDR1 at 3 uM
[9] = in vivo; conditions: Sprague-Dawley, rat, po, 2 mg/kg
[10] = biological target: Mitogen-activated protein kinase kinase kinase 3 (Homo sapiens) (UniProt Q99759); test: Inhibition of MAP3K3 at 3 uM
[11] = biological target: Casein kinase II subunit alpha (Homo sapiens) (UniProt P68400); test: Inhibition of CSNK2A1 at 3 uM
[12] = biological target: Receptor-interacting serine/threonine-protein kinase 4 (Homo sapiens) (UniProt P57078); test: Inhibition of RIPK4 at 3 uM
[13] = biological target: Myosin light chain kinase 2, skeletal/cardiac muscle (Homo sapiens) (UniProt Q9H1R3); test: Inhibition of MYLK2 at 3 uM
[14] = biological target: Cyclin-dependent kinase 9 (Homo sapiens) (UniProt P50750); test: Inhibition of CDK9 at 3 uM
[15] = organism: Rattus norvegicus; conditions: 3 uM
[16] = biological target: Serine/threonine-protein kinase MARK2 (Homo sapiens) (UniProt Q7KZI7); test: Inhibition of MARK2 at 3 uM
[17] = biological target: Receptor tyrosine-protein kinase erbB-2 (Homo sapiens) (UniProt P04626); test: Inhibition of ERBB2 at 3 uM
Outline: (§1)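 Single-concentration kinase panel scoring: each value is the percentage of enzyme activity remaining relative to a DMSO-only control. An activity statistically indistinct from DMSO control was scored "no hit".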

[18] = system: Mast/stem cell growth factor receptor Kit (Homo sapiens), P10721 [V559D]; test: Inhibition of KIT V559D mutant at 3 uM
[19] = biological target: Serine/threonine-protein kinase PLK3 (Homo sapiens) (UniProt Q9H4B4); test: Inhibition of PLK3 at 3 uM
[20] = Inhibition of myosin light chain bisphosphorylation in rat A7r5 cells after 1 hr
[21] = organism: Rattus norvegicus; conditions: 3 uM; remark: listed apart in the source
[22] = biological target: Calcium/calmodulin-dependent protein kinase type 1 (Homo sapiens) (UniProt Q14012); test: Inhibition of CAMK1 at 3 uM
[23] = biological target: Insulin receptor (Homo sapiens) (UniProt P06213); test: Inhibition of INSR at 3 uM
[24] = biological target: Prostaglandin E2 receptor EP4 subtype (Homo sapiens) (UniProt P35408); test: Inhibition of human prostanoid EP4 receptor at 3 uM
Outline: (§2)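 Counter-screen binding/enzyme panel at single 3 μM, n=2; results as percent inhibition. Species per target as listed (rat NMDA, GABAA sites; human receptors, transporters; rabbit ACE).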

[25] = biological target: Serine/threonine-protein kinase pim-3 (Homo sapiens) (UniProt Q86V86); test: Inhibition of PIM3 at 3 uM
[26] = organism: Oryctolagus cuniculus; conditions: 3 uM
[27] = biological target: Cyclin-dependent kinase 11B (Homo sapiens) (UniProt P21127); test: Inhibition of CDC2L1 at 3 uM
[28] = biological target: Glycogen synthase kinase-3 beta (Homo sapiens) (UniProt P49841); test: Inhibition of GSK3B at 3 uM
[29] = biological target: Alpha-1D adrenergic receptor (Homo sapiens) (UniProt P25100); test: Inhibition of human adrenergic Alpha-1D receptor at 3 uM; outline: as §2
[30] = biological target: Tyrosine-protein kinase SYK (Homo sapiens) (UniProt P43405); test: Inhibition of SYK at 3 uM
[31] = biological target: Epidermal growth factor receptor (Homo sapiens) (UniProt P00533); test: Inhibition of EGFR at 3 uM; outline: as §1
[32] = biological target: cAMP-dependent protein kinase catalytic subunit alpha (Homo sapiens) (UniProt P17612); test: Inhibition of PKAC-alpha at 3 uM
[33] = biological target: Receptor-interacting serine/threonine-protein kinase 2 (Homo sapiens) (UniProt O43353); test: Inhibition of RIPK2 at 3 uM
[34] = biological target: Death-associated protein kinase 2 (Homo sapiens) (UniProt Q9UIK4); test: Inhibition of DAPK2 at 3 uM
[35] = biological target: Serine/threonine-protein kinase TAO3 (Homo sapiens) (UniProt Q9H2K8); test: Inhibition of TAOK3 at 3 uM
[36] = system: Proto-oncogene tyrosine-protein kinase receptor Ret (Homo sapiens), P07949 [V804L]; test: Inhibition of RET V804L mutant at 3 uM
[37] = biological target: Serine/threonine-protein kinase DCLK1 (Homo sapiens) (UniProt O15075); test: Inhibition of DCAMKL1 at 3 uM
[38] = biological target: BDNF/NT-3 growth factors receptor (Homo sapiens) (UniProt Q16620); test: Inhibition of TRKB at 3 uM
[39] = biological target: Cyclin-dependent kinase 7 (Homo sapiens) (UniProt P50613); test: Inhibition of CDK7 at 3 uM
[40] = biological target: MAP kinase-activated protein kinase 2 (Homo sapiens) (UniProt P49137); test: Inhibition of MAPKAPK2 at 3 uM
[41] = biological target: Myosin light chain kinase, smooth muscle (Homo sapiens) (UniProt Q15746); test: Inhibition of MYLK at 3 uM
[42] = biological target: MAP kinase-interacting serine/threonine-protein kinase 1 (Homo sapiens) (UniProt Q9BUB5); test: Inhibition of MKNK1 at 3 uM
[43] = in vivo; conditions: Sprague-Dawley, rat, plasma, iv, 1 mg/kg
[44] = biological target: 3-phosphoinositide-dependent protein kinase 1 (Homo sapiens) (UniProt O15530); test: Inhibition of PDPK1 at 3 uM
[45] = system: eIF-2-alpha kinase GCN2 (Homo sapiens), Q9P2K8 [S808G]; test: Inhibition of GCN2 Kin.Dom.2,S808G mutant at 3 uM
[46] = biological target: Mitogen-activated protein kinase 8 (Homo sapiens) (UniProt P45983); test: Inhibition of JNK1 at 3 uM

Prostaglandin E2 receptor EP4 subtype (Homo sapiens), sequence (P35408 whole entry): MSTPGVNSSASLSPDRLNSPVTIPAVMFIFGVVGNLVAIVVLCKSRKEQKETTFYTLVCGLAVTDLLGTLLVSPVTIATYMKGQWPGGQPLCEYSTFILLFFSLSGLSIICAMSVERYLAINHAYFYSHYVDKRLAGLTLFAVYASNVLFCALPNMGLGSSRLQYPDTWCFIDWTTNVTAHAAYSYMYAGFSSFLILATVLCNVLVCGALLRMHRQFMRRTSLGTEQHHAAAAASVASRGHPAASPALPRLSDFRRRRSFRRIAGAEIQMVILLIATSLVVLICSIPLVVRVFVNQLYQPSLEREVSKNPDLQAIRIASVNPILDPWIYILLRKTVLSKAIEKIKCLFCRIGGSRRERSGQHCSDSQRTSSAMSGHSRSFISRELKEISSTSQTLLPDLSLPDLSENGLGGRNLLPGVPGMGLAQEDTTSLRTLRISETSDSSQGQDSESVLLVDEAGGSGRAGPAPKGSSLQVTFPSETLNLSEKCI
Cyclin-dependent kinase 11B (Homo sapiens), sequence (P21127 whole entry): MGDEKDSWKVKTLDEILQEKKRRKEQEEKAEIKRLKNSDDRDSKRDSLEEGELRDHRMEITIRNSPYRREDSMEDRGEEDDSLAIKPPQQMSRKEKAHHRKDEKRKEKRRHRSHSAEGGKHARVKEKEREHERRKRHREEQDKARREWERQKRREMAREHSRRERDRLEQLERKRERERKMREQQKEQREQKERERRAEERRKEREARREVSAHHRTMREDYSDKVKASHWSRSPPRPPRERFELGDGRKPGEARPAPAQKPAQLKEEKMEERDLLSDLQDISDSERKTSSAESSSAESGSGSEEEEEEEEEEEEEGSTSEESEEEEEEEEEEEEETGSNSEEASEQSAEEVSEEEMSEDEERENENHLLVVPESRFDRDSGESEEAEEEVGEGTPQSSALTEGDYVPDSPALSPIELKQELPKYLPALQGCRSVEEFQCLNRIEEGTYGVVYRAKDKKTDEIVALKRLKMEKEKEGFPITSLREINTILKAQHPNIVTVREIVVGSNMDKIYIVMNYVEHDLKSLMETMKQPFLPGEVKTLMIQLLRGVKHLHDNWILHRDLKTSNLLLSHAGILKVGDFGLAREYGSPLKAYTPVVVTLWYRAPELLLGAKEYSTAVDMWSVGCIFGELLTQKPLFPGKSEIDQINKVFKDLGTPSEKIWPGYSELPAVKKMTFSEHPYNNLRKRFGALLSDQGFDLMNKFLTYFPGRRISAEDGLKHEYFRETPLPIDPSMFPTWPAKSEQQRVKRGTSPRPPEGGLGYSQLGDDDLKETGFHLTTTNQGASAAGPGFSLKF
Mast/stem cell growth factor receptor Kit (Homo sapiens), P10721 [V559D], sequence (P10721 whole entry V559D): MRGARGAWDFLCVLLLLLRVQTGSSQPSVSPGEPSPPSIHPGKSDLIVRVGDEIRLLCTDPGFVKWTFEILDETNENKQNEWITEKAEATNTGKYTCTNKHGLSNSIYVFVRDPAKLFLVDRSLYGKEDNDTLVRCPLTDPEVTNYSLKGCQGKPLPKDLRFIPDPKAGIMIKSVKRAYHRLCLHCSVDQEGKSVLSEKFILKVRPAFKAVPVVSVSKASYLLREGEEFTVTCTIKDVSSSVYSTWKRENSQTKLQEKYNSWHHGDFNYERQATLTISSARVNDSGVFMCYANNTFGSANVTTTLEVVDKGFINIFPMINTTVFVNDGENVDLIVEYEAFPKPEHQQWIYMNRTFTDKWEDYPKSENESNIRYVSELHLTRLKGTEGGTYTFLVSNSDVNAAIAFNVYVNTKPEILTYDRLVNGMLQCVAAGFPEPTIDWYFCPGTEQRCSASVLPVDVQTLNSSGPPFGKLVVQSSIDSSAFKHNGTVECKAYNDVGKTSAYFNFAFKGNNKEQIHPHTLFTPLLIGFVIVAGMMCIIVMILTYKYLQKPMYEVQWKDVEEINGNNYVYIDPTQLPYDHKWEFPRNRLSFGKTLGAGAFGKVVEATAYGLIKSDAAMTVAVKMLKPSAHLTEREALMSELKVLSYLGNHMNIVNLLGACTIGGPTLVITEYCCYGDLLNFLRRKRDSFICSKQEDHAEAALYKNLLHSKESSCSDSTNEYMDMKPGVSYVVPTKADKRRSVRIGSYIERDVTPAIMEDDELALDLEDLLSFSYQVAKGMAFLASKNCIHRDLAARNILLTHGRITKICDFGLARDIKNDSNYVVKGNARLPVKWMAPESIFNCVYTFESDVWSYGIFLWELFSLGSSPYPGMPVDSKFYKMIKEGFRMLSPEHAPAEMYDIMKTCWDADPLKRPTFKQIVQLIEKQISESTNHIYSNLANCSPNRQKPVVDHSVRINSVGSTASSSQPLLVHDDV
Death-associated protein kinase 2 (Homo sapiens), sequence (Q9UIK4 whole entry, looked up): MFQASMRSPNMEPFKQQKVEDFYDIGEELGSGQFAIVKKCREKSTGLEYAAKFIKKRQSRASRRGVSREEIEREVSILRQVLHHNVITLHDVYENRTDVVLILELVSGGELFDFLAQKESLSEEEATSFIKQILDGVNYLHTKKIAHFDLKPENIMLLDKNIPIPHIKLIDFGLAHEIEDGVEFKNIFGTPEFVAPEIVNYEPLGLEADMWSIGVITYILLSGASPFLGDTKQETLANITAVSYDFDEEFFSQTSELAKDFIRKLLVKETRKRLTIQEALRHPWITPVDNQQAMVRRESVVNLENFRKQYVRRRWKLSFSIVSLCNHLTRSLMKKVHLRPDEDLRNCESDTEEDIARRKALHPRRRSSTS
Receptor-interacting serine/threonine-protein kinase 2 (Homo sapiens), sequence (O43353 whole entry): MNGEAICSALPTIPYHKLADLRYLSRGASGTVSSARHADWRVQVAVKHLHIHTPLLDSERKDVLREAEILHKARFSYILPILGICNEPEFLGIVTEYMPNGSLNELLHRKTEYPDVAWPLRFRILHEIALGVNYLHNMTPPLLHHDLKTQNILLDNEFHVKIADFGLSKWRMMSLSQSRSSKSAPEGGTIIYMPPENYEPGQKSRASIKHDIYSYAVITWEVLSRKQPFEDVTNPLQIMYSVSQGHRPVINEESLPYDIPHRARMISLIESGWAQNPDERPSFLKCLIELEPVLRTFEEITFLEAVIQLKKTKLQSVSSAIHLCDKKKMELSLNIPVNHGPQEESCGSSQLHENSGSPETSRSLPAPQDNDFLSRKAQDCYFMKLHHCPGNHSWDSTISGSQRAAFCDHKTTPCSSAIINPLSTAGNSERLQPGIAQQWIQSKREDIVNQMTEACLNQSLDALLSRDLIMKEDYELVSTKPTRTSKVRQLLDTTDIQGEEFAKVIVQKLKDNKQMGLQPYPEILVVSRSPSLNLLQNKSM
Alpha-1D adrenergic receptor (Homo sapiens), sequence (P25100 whole entry): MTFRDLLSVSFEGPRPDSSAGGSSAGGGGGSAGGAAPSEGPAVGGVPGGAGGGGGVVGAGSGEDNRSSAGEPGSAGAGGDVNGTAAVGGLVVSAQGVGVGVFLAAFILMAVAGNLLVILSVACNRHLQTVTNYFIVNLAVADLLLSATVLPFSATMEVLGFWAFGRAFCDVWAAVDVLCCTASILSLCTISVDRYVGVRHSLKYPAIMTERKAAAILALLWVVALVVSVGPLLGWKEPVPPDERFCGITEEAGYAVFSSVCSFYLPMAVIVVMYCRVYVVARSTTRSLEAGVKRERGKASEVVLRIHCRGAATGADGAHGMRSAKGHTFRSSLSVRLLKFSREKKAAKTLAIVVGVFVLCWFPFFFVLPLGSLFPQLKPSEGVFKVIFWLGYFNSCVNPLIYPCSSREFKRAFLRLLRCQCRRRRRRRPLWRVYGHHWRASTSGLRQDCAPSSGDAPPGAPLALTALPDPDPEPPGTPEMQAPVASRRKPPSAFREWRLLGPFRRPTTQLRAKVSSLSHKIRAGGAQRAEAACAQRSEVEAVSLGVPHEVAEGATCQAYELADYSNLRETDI
Serine/threonine-protein kinase PLK3 (Homo sapiens), sequence (Q9H4B4 whole entry, looked up): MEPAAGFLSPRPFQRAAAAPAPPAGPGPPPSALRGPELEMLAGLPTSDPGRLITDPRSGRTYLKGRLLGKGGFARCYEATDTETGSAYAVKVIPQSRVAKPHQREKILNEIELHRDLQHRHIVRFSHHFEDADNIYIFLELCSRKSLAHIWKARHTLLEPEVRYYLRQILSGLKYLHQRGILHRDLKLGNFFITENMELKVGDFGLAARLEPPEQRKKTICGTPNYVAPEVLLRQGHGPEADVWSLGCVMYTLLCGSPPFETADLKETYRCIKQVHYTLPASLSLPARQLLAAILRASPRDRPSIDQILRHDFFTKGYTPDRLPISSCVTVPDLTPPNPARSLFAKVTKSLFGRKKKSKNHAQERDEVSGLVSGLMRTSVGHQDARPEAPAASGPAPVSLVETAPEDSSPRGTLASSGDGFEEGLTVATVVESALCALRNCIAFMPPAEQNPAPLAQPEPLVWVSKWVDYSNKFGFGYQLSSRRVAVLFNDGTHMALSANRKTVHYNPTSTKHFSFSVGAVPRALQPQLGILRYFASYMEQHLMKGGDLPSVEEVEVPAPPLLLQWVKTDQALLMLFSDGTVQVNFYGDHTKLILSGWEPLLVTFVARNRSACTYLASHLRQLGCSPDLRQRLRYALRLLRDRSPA
MAP kinase-interacting serine/threonine-protein kinase 1 (Homo sapiens), sequence (Q9BUB5 whole entry, looked up): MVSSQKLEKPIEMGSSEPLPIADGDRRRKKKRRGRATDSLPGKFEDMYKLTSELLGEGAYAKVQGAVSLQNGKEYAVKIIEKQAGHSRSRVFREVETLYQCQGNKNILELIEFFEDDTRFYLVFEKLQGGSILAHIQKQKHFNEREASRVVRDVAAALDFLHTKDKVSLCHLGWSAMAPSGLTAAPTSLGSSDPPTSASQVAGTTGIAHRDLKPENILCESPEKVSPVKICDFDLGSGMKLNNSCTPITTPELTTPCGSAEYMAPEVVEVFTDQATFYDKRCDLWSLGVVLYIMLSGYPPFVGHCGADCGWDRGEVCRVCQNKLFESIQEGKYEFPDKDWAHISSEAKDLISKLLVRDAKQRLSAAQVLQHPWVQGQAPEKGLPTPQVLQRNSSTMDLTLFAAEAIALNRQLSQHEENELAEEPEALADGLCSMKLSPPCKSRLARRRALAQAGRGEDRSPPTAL

## CN(C)CCOc1cc(-c2cn[nH]c2)ccc1NC(=O)C1COc2ccccc2O1 (stereo unspecified) [SR-3677]
[1]
  inhibition: < 10%
[2]
  pIC50: 5.13
[3]
  inhibition: < 10%
[4]
  inhibition: < 10%
[5]
  inhibition: < 10%
[6]
  inhibition: 7%
[7]
  inhibition: < 10%
[8]
  inhibition: < 10%
[9]
  Cmax: 50 nM
[10]
  inhibition: < 10%
[11]
  inhibition: < 10%
[12]
  inhibition: < 10%
[13]
  inhibition: < 10%
[14]
  inhibition: < 10%
[15]
  inhibition: -1%
[16]
  inhibition: < 10%
[17]
  inhibition: < 10%
[18]
  inhibition: < 10%
[19]
  inhibition: < 10%
[20]
  pIC50: 8.46
[21]
  inhibition: -4%
[22]
  inhibition: < 10%
[23]
  inhibition: < 10%
[24]
  inhibition: 5%
[25]
  inhibition: < 10%
[26]
  inhibition: 4%
[27]
  inhibition: < 10%
[28]
  inhibition: < 10%
[29]
  inhibition: 43%
[30]
  inhibition: < 10%
[31]
  inhibition: < 10%
[32]
  inhibition: < 10%
[33]
  inhibition: < 10%
[34]
  inhibition: < 10%
[35]
  inhibition: < 10%
[36]
  inhibition: < 10%
[37]
  inhibition: < 10%
[38]
  inhibition: < 10%
[39]
  inhibition: < 10%
[40]
  inhibition: < 10%
[41]
  inhibition: < 10%
[42]
  inhibition: < 10%
[43]
  AUC: 0.7 µM·h
[44]
  inhibition: < 10%
[45]
  inhibition: < 10%
[46]
  inhibition: < 10%
